From ChEMBL document CHEMBL1125736, “N-[(omega-amino-1-hydroxyalkyl)phenyl]methanesulfonamide derivatives with class III antiarrhythmic activity” (1991)

Key:
Canis familiaris [1] = experiment: Compound was tested in vivo in dogs at a dose of 10.0 mg/kg through intravenous route and time at which ventricular fibrillation was induced was recorded.(Base line value-6); type: functional, Canis lupus familiaris, Cardiac ventricle; settings: in the assay text read “Base line value-3” for “Base line value-6”
In short: (§1)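 Dogs with myocardial infarction were studied 3-9 days after infarction. They were reanesthetized with pentobarbital, ventilated, and electrodes were placed via thoracotomy; blood gases were monitored. Control ERPs and reproducible inducibility were set by programmed electrical stimulation, then cumulative iv doses were given. Agents were in glass-distilled water or NaOH-neutralized saline (pH 6.7-7.0). Animals were counted per category: NI, nonsustained, sustained, VF, or AV block preventing atrial pacing.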

Oryctolagus cuniculus [2] = species on record: Oryctolagus cuniculus; experiment: Tested for effective refractory period measured at a pacing rate of 3 Hz in vitro with rabbit heart tissue preparations.; type: functional; parameters: unit: %
In short: (§2)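 Isolated rabbit heart tissues, all from one heart, each its own baseline; 2 h equilibration, perfusate changed every 15 min, basal stimulation 2 Hz between measurements. Exposed to 10^-7, 10^-6 and 10^-5 M drug, 15 min each; values reported at 10^-5 M as percent change from baseline. Drug solutions prepared daily in glass-distilled water. Force and rate recorded on polygraph.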

Canis familiaris [3] = experiment: Compound was tested in vivo in dogs at a dose of 1.0 mg/kg through intravenous route and time at which ventricular fibrillation was induced was recorded.(Base line value-3); type: functional, Canis lupus familiaris, Cardiac ventricle; in short: as §1
Canis familiaris [4] = experiment: Compound was tested in vivo in dogs at a dose of 1.0 mg/kg through intravenous route and time at which nonsustained ventricular arrhythmias were induced was recorded.(Base line value-0); type: functional, Canis lupus familiaris, Cardiac ventricle; in short: as §1
Canis familiaris [5] = experiment: Compound was tested in vivo in dogs at a dose of 10.0 mg/kg through intravenous route and time at which nonsustained ventricular arrhythmias were induced was recorded.(Base line value-1); type: functional, Canis lupus familiaris, Cardiac ventricle; in short: as §1
Canis familiaris [6] = experiment: Conduction time from Q wave to T wave of lead II electrocardiogram was tested in dogs at a dose of 3.0 mg/kg through intravenous administration. (baseline value- 352+/-7); type: functional, Canis lupus familiaris
Canis familiaris [7] = experiment: Conduction time from the His bundle to the onset of ventricular depolarizations was tested in dogs at a dose of 10.0 mg/kg through intravenous administration. (baseline value- 17+/-1 ); type: functional, Canis lupus familiaris, Cardiac ventricle
Oryctolagus cuniculus [8] = species on record: Oryctolagus cuniculus; experiment: Tested for effective refractory period measured at a pacing rate of 1 Hz in vitro with rabbit heart tissue preparations.; type: functional; in short: as §2
Canis familiaris [9] = experiment: Compound was tested in vivo in dogs at a dose of 3.0 mg/kg through intravenous route and time at which sustained ventricular arrhythmias were induced was recorded.(Base line value-2); type: functional, Canis lupus familiaris, Cardiac ventricle; in short: as §1
Canis familiaris [10] = experiment: Compound was tested in vivo in dogs at a dose of 3.0 mg/kg through intravenous route and number of animals in which ventricular arrhythmias were not inducible was recorded.(Base line value-5)
Canis familiaris [11] = experiment: Compound was tested in vivo in dogs at a dose of 3.0 mg/kg through intravenous route and time at which conduction block at the atrioventricular node prevented atrial pacing was recorded.(Base line value-0); type: functional, Canis lupus familiaris; in short: as §1
Oryctolagus cuniculus [12] = species on record: Oryctolagus cuniculus; experiment: Tested for force of contraction measured in mg at a pacing rate of 2 Hz in vitro with rabbit heart tissue preparations.; type: functional; in short: as §2
Canis familiaris [13] = experiment: Conduction time from the atrium to His bundle was tested in dogs at a dose of 1.0 mg/kg through intravenous administration. (baseline value- 73+/-3 ); type: functional, Canis lupus familiaris
Canis familiaris [14] = experiment: Compound was tested in vivo in dogs at a dose of 10.0 mg/kg through intravenous route and time at which sustained ventricular arrhythmias were induced was recorded.(Base line value-2); type: functional, Canis lupus familiaris, Cardiac ventricle; in short: as §1
Canis familiaris [15] = experiment: Compound was tested in vivo in dogs at a dose of 3.0 mg/kg through intravenous route and time at which nonsustained ventricular arrhythmias were induced was recorded.(Base line value-1); type: functional, Canis lupus familiaris, Cardiac ventricle; settings: in the assay text read “Base line value-0” for “Base line value-1”; in short: as §1
Oryctolagus cuniculus [16] = species on record: Oryctolagus cuniculus; experiment: Tested for conduction time measured at a pacing rate of 1 Hz in vitro with rabbit heart tissue preparations.; type: functional; in short: as §2
Canis familiaris [17] = experiment: Compound was tested in vivo in dogs at a dose of 3.0 mg/kg through intravenous route and time at which ventricular fibrillation was induced was recorded.(Base line value-6); type: functional, Canis lupus familiaris, Cardiac ventricle; settings: in the assay text read “Base line value-3” for “Base line value-6”; in short: as §1
Canis familiaris [18] = experiment: Conduction time from the His bundle to the onset of ventricular depolarizations was tested in dogs at a dose of 1.0 mg/kg through intravenous administration. (baseline value- 17+/-1 ); type: functional, Canis lupus familiaris, Cardiac ventricle
Canis familiaris [19] = experiment: Compound was tested in vivo in dogs at a dose of 1.0 mg/kg through intravenous route and time at which ventricular arrhythmias were not indicible was recorded.(Base line value-5); type: functional, Canis lupus familiaris, Cardiac ventricle; in short: as §1
Canis familiaris [20] = experiment: Compound was tested in vivo in dogs at a dose of 10 mg/kg through intravenous route and time at which ventricular arrhythmias were not indicible was recorded.(Base line value-5); type: functional, Canis lupus familiaris, Cardiac ventricle; in short: as §1
Canis familiaris [21] = experiment: Conduction time for ventricular refractory period of the first premature stimulus was tested in dogs at a dose of 1.0 mg/kg through intravenous administration. (baseline value- 137+/-4); type: functional, Canis lupus familiaris, Cardiac ventricle
Canis familiaris [22] = experiment: Conduction time from the atrium to His bundle was tested in dogs at a dose of 10.0 mg/kg through intravenous administration. (baseline value- 73+/-3 ); type: functional, Canis lupus familiaris
Canis familiaris [23] = experiment: Compound was tested in vivo in dogs at a dose of 0.1 mg/kg through intravenous route and time at which conduction block at the atrioventricular node prevented atrial pacing was recorded.(Base line value-0); type: functional, Canis lupus familiaris; in short: as §1
Canis familiaris [24] = experiment: Compound was tested in vivo in dogs at a dose of 1.0 mg/kg through intravenous route and time at which conduction block at the atrioventricular node prevented atrial pacing was recorded.(Base line value-0); type: functional, Canis lupus familiaris; in short: as §1
Canis familiaris [25] = experiment: Conduction time for ventricular refractory period of the second premature stimulus was tested in dogs at a dose of 3.0 mg/kg through intravenous administration. (baseline value- 123+/-4); type: functional, Canis lupus familiaris, Cardiac ventricle
Canis familiaris [26] = experiment: Conduction time for ventricular refractory period of the first premature stimulus was tested in dogs at a dose of 3.0 mg/kg through intravenous administration. (baseline value- 137+/-4); type: functional, Canis lupus familiaris, Cardiac ventricle
Canis familiaris [27] = experiment: Conduction time from Q wave to T wave of lead II electrocardiogram was tested in dogs at a dose of 1.0 mg/kg through intravenous administration. (baseline value- 352+/-7); type: functional, Canis lupus familiaris
Canis familiaris [28] = experiment: Conduction time for ventricular refractory period of the second premature stimulus was tested in dogs at a dose of 10 mg/kg through intravenous administration. (baseline value- 123+/-4); type: functional, Canis lupus familiaris, Cardiac ventricle
Canis familiaris [29] = experiment: Conduction time from the His bundle to the onset of ventricular depolarizations was tested in dogs at a dose of 3.0 mg/kg through intravenous administration. (baseline value- 17+/-1 ); type: functional, Canis lupus familiaris, Cardiac ventricle
Canis familiaris [30] = experiment: Compound was tested in vivo in dogs at a dose of 1.0 mg/kg through intravenous route and time at which sustained ventricular arrhythmias were induced was recorded.(Base line value-2); type: functional, Canis lupus familiaris, Cardiac ventricle; in short: as §1
Canis familiaris [31] = experiment: Conduction time for ventricular refractory period of the second premature stimulus was tested in dogs at a dose of 1.0 mg/kg through intravenous administration. (baseline value- 123+/-4); type: functional, Canis lupus familiaris, Cardiac ventricle
Canis familiaris [32] = experiment: Conduction time from Q wave to T wave of lead II electrocardiogram was tested in dogs at a dose of 10 mg/kg through intravenous administration. (baseline value- 352+/-7); type: functional, Canis lupus familiaris
Canis familiaris [33] = experiment: Conduction time from the atrium to His bundle was tested in dogs at a dose of 3.0 mg/kg through intravenous administration. (baseline value 73+/-3 ); type: functional, Canis lupus familiaris
Canis familiaris [34] = experiment: Conduction time for ventricular refractory period of the first premature stimulus was tested in dogs at a dose of 10.0 mg/kg through intravenous administration. (baseline value- 137+/-4); type: functional, Canis lupus familiaris, Cardiac ventricle
Canis familiaris [35] = experiment: Compound was tested in vivo in dogs at a dose of 0.3 mg/kg through intravenous route and time at which conduction block at the atrioventricular node prevented atrial pacing was recorded.(Base line value-0); type: functional, Canis lupus familiaris; in short: as §1
Canis familiaris [36] = experiment: Compound was tested in vivo in dogs at a dose of 10.0 mg/kg through intravenous route and time at which conduction block at the atrioventricular node prevented atrial pacing was recorded.(Base line value-0); type: functional, Canis lupus familiaris; in short: as §1
Oryctolagus cuniculus [37] = species on record: Oryctolagus cuniculus; experiment: Tested for rate automaticity measured in beats per minute from unpaced right atria of rabbit heart.; type: functional; in short: as §2

Compound `CC(C)NCC(O)c1ccc(NS(C)(=O)=O)cc1.Cl` (configuration not stated) [SOTALOL HYDROCHLORIDE] has a Time (Canis familiaris [1]) of 0 animals, an ERP3 (Oryctolagus cuniculus [2]) of 4.9 and a Time (Canis familiaris [3]) of 0 animals. It also gave a Time (Canis familiaris [4]) of 0 animals, a Time (Canis familiaris [5]) of 1 animals and a Time (Canis familiaris [6]) of 197 ms. It also gave a Time (Canis familiaris [7]) of 42 ms, an ERP1 (Oryctolagus cuniculus [8]) of 7.3 and a Time (Canis familiaris [9]) of 1 animals. It also gave a Number of animals not inducible (Canis familiaris [10]) of 7 animals, a Time (Canis familiaris [11]) of 0 animals and an FOC (Oryctolagus cuniculus [12]) of 6. The Time (Canis familiaris [13]) was 77 ms, the Time (Canis familiaris [14]) was 0 animals and the Time (Canis familiaris [15]) was 2 animals. It also gave a CT1 (Oryctolagus cuniculus [16]) of -11.7, a Time (Canis familiaris [17]) of 0 animals and a Time (Canis familiaris [18]) of 40 ms. It also gave a Time (Canis familiaris [19]) of 8 animals, a Time (Canis familiaris [20]) of 5 animals and a Time (Canis familiaris [21]) of 145 ms. It also gave a Time (Canis familiaris [22]) of 107 ms, a Time (Canis familiaris [23]) of 0 animals and a Time (Canis familiaris [24]) of 0 animals. It also gave a Time (Canis familiaris [25]) of 138 ms, a Time (Canis familiaris [26]) of 152 ms and a Time (Canis familiaris [27]) of 197 ms. The Time (Canis familiaris [28]) was 141 ms, the Time (Canis familiaris [29]) was 39 ms and the Time (Canis familiaris [30]) was 2 animals. The Time (Canis familiaris [31]) was 126 ms, the Time (Canis familiaris [32]) was 181 ms and the Time (Canis familiaris [33]) was 90 ms. For the same compound, the Time (Canis familiaris [34]) was 157 ms, the Time (Canis familiaris [35]) was 0 animals and the Time (Canis familiaris [36]) was 4 animals. It also gave a Rate (Oryctolagus cuniculus [37]) of -10.
